Measured values from different studies.
Compare with care: the assays were run in different laboratories.
BDKRB1: B1 bradykinin receptor (BDKRB1, Homo sapiens, UniProt P46663)
FAAH: Fatty-acid amide hydrolase 1 (FAAH, Homo sapiens, UniProt O00519)

COCc1c(-c2cc3cc(C)cc(OC)c3s2)c2c(N)ncnn2c1CN1CCNC(=O)C1
inhibition (Prostaglandin G/H synthase 1 (PTGS1, Homo sapiens, UniProt P23219); enzyme activity, inhibitor; 10 µM): -15%

C#Cc1n[nH]c2c(-c3cn([C@@H](C)c4ccccn4)c(=O)[nH]c3=O)cc(F)cc12
inhibition (Receptor-type tyrosine-protein kinase FLT3 (FLT3, Homo sapiens, UniProt P36888); enzyme activity, inhibitor; 0.1 µM): 6.2%

c1ccc(C(NCCNC(c2ccccc2)c2ccccc2)c2ccccc2)cc1
inhibition (BDKRB1; cell-free assay; 10 µM): -4%

COc1ccc(S(=O)(=O)N(CC(=O)NO)CC(C)C)cc1
inhibition (Stromelysin-1 (MMP3, Homo sapiens, UniProt P08254); enzyme activity, inhibitor; 0.1 µM): 80%

COc1ccc(N(C)C(=O)Oc2nsnc2N2CCCCC2)cc1
inhibition (FAAH; enzyme activity, inhibitor; 10 µM, cell membranes): 17%

C[C@H](C(=O)N[C@H]1COc2ccccc2[C@@H]1S(C)(=O)=O)c1ccc(F)cc1
inhibition (BDKRB1; cell-free assay; 10 µM): 7%

CN(C(=O)Oc1nsnc1N1CCOCC1)C1CCCCCCC1
inhibition (FAAH; enzyme activity, inhibitor; 10 µM, cell membranes): 18%

O=C(Nc1cccnn1)N1CCN([C@@H]2CCOc3cc(C(F)(F)F)ccc32)CC1
inhibition (Gastrin/cholecystokinin type B receptor (CCKBR, Homo sapiens, UniProt P32239); cell-free assay; 20 µM): -15%
